KCNQ1 inh = human KCNQ1 channel inhibition. 1.3% of 310,000 active. CHO-K1 KCNQ1, FluxOR thallium flux fluorescence; stronger effect = higher value. B-score at 10 µM. P51787;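 active = compounds whose thallium flux B-score, printed positive for inhibition, exceeds three library SD while starting fluorescence stays within three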;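 also: channel opened by potassium depolarization with thallium stimulus after 20 min compound exposure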
KCNK9 block = inhibitors of human KCNK9 two-pore domain potassium channel | 1.2% of 310,000 active | B-score at 10 µM | AID 488922 | Q9NPC2 | HEK293 KCNK9, FluxOR thallium flux fluorescence; stronger effect = lower value;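 active = ratio B-score over 3 SD below the library mean, with starting fluorescence within 5 SD of its mean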;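 also: negative B-score means less thallium flux so channel inhibition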
hERG protect = compounds protecting human hERG from proarrhythmic drug block; AID 1511; Q12809; 0.51% of 310,000 active; CHO-hERG, FluxOR thallium flux, dofetilide IC70 present; activation (rescue from dofetilide block), less the hit threshold, % at 10 µM;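 active = activation above the mean of controls blocked by dofetilide plus 5 SD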;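 also: thallium influx through hERG after potassium depolarization seen as dye fluorescence rise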
Target sequence (Q12809 whole entry, looked up): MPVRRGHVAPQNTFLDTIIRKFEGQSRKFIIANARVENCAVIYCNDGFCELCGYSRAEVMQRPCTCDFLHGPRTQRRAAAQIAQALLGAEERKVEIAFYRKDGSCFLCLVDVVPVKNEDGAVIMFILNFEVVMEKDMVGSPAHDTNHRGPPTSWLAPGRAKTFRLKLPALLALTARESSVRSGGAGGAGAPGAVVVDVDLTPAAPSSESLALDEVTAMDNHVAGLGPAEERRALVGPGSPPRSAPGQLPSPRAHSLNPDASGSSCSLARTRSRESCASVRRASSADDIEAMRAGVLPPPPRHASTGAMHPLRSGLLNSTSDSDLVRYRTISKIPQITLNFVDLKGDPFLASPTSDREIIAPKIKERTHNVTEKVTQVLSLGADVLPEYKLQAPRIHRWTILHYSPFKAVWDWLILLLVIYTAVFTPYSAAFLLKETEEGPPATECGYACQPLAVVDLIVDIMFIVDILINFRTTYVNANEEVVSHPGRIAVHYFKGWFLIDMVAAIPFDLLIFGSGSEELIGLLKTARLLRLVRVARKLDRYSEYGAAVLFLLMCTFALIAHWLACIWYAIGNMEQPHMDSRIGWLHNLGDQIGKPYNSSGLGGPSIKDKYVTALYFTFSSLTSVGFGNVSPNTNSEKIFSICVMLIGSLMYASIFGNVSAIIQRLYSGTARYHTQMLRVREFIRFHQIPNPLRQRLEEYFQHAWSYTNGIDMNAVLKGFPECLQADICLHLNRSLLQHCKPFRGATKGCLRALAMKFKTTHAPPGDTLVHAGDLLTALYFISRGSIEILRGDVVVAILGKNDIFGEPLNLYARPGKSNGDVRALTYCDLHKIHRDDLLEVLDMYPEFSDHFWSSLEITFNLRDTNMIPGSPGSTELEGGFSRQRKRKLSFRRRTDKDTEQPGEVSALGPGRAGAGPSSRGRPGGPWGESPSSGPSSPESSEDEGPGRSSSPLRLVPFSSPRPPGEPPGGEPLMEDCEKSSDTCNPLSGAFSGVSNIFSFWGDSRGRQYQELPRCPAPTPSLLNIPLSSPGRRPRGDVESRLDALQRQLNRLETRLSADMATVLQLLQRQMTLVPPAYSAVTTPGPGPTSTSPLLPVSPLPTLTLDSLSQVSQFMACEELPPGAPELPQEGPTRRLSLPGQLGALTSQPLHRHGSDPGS
KCNK3 inh = human KCNK3 channel inhibition, primary screen; CHO-KCNK3 thallium flux, FluxOR fluorescence; stronger effect = lower value; B-score at 10 µM; 0.84% of 340,000 active; O14649;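 active = B-score under library mean minus 4 SD, starting fluorescence ratio at most library mean plus 5 SD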;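 also: more negative B-score means stronger inhibition of thallium flux through KCNK3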
Kir21 inh = Kir2.1 (mouse) channel inhibition; P35561; HEK293-Kir2.1, FluxOR thallium flux fluorescence; stronger effect = lower value; B-score at 10 µM; 0.85% of 310,000 active; AID 1672;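 active = fluorescence ratio B-score at or below minus 3 SD of library scores, with starting-brightness B-score within 2 SD, cut at about -4.2 in these data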;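 also: channel flux triggered by added potassium and thallium sulfate stimulus; B-score of peak minus minimum fluorescence over baseline after thallium stimulus; more negative B-score means stronger Kir2.1 block with less thallium influx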
KCNQ1 act = human KCNQ1 channel potentiation or activation | P51787 | CHO-K1 KCNQ1, thallium flux FluxOR fluorescence; stronger effect = higher value | B-score at 10 µM | 0.35% of 310,000 active | AID 2648;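 active = fluorescence ratio B-score, a plate-corrected score, at least three library SD, with initial intensity B-score within 5 SD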
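Assay system: stable KCNQ1 CHO-K1 line; medium: assay buffer, equal DMSO in all wells; timing: 90 min dye loading and 20 min compound exposure, both at room temperature; technique: kinetic FluxOR thallium fluorescence, 10-s 1-Hz baseline, 110-s post-stimulus read; read-out basis: B score of baseline-normalized fluorescence ratio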
KCNK3 inh conf = human KCNK3 channel inhibition, confirmation assay. 99% of 2,400 active. shares compounds with KCNK3 inh. ratio percent of control, % at 10 µM. CHO-KCNK3 thallium flux, FluxOR fluorescence; 0% buffer, 100% carvedilol maximal block;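 active = ratio percent of control, averaged over triplicates, above buffer control mean plus 5 SD, cut at about 64% in these data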;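 also: ratio is the fluorescence rise from min to max over baseline after thallium stimulus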
KCNK3 uninduced = counter-screen for KCNK3 inhibitors: effect in non-induced cells. shares compounds with KCNK3 inh. non-induced KCNK3 parental cells, FluxOR thallium flux; stronger effect = lower value. thallium flux ratio (lower = more inhibition) at 10 µM. 40% of 2,400 active;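 active = thallium flux ratio, averaged over three wells, more than 5 SD below the buffer control mean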;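 also: host cells are CHO cells without KCNK3 induction; ratio is peak minus trough fluorescence over baseline then normalized to buffer controls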
An asterisk follows results filed as active; i = inactive; / = no result given. Shown are actives, neighbours in structure and some others; about 3.8% of the full set was active somewhere.

SMILES	KCNQ1 inh	KCNK9 block	hERG protect	KCNK3 inh	Kir21 inh	KCNQ1 act	KCNK3 inh conf	KCNK3 uninduced
Cc1ccc(NS(=O)(=O)c2cccc3cccnc23)cc1Cl	i	i	-6	i	-0.55	i	/	/
CCOC(=O)c1c(NC(=O)COC(=O)C2CC2C)sc(C)c1C (centres undefined)	i	-8.1*	-15	-10*	-0.18	i	110*	i
O=C(CCC(=O)N1CCCC1)Nc1nnc(C2CCCCC2)s1	i	i	-4	i	0.58	i	/	/
Cc1ccc(NC(=O)CCn2c(=O)c3cccn3c3ccccc32)cc1C	i	i	-7	i	0.18	i	/	/
CCOC(=O)c1sc(NC(=O)CSc2n[nH]c(-c3ccccc3)n2)c(C#N)c1C	i	i	-19	i	0.22	i	/	/
CN(C)/C=N/C1=C(C#N)C(c2cccs2)c2ccc3ccccc3c2O1 (centres undefined)	/	/	/	i	/	/	/	/
C=CCn1c(SCC(=O)c2cccs2)nc2sc(C)c(C)c2c1=O	i	i	-3	-9.5*	1.1	i	115*	0.15*
CCCc1c(C(=O)N/N=C/c2cccc(OCc3ccc(F)cc3)c2)nnn1-c1nonc1N	i	i	-2	i	-0.41	i	/	/
O=C(COc1cccc2cccnc12)N/N=C/c1ccc(O)cc1	i	i	-8	i	1.9	i	/	/
NS(=O)(=O)c1ccc(NC(=O)COC(=O)/C=C/c2ccc([N+](=O)[O-])cc2)cc1	i	i	-7	i	1.1	i	/	/
Cc1cccc(N2CCN(C(=O)CNC(=O)Cc3ccccc3)CC2)c1C	/	/	/	i	/	/	/	/
CN(C)c1ccc(/C=C(\C#N)C(=O)NCc2ccco2)cc1	i	i	-5	/	-0.87	i	/	/
CCN(CC)S(=O)(=O)c1ccc(-c2cc(C(=O)OC)sc2C(F)(F)F)cc1	i	i	-8	-9.7*	2.5	i	109*	i
O=C1N(Cc2cccc(Cl)c2)C[C@@H]2C[C@@H](c3ccco3)N3CCC[C@@]123	i	i	-8	-9.2*	0.07	i	88*	i
CSc1ccccc1NC(=O)CN(C)C(=O)C(C)SCc1nc2sc(C)c(C)c2c(=O)[nH]1 (centres undefined)	/	/	/	i	/	/	/	/
COc1ccc(NC(=S)N(CCc2c(C)[nH]c3ccc(C)cc23)Cc2cccnc2)cc1	i	-6.9*	-5	-12*	-0.13	i	96*	0.15*
Cc1sc(NC(=O)C2CCCO2)c(C(N)=O)c1C (centres undefined)	i	i	-10	i	0.46	i	/	/
Cc1ccc(Cl)c(OCC(=O)Nc2ccccc2N2CCCCC2)c1	i	i	-14	-10*	-2.2	i	123*	0.15*
O=C(c1cccs1)c1cn(CC(=O)N2CCc3ccccc3C2)c2ccccc12	i	i	-10	-11*	-0.5	i	80*	i
CCOc1ccc(CN(C)c2nc(-c3cccnc3)nc3ccccc23)cc1OC	i	i	-7	-16*	-0.26	i	104*	i
Cc1ccc(NC(=O)CN(C)S(=O)(=O)c2ccc(Cl)s2)c(O)c1	/	/	/	i	/	/	/	/
COc1cccc(OCc2nc(-c3cccc([N+](=O)[O-])c3)no2)c1	i	i	-7	-10*	0.74	i	99*	i
O=C(NCCn1cc(SCc2ccc(F)cc2)c2ccccc21)c1ccccc1F	11*	-7.5*	-23	-16*	-1.6	i	140*	0.12*
CC(=O)Nc1cc(C(=O)OC(C(=O)c2ccccc2)c2ccccc2)ccc1C (centres undefined)	i	i	-19	-10*	-0.11	i	79*	i
Cc1ccc(S(=O)(=O)CCc2ccncc2)cc1	i	i	-5	i	1.2	i	/	/
SMILES	KCNQ1 inh	KCNK9 block	hERG protect	KCNK3 inh	Kir21 inh	KCNQ1 act	KCNK3 inh conf	KCNK3 uninduced
COC(=O)c1ccc(Cn2nc(-c3ccc(C)cc3)ccc2=O)cc1	i	i	-11	i	0.63	i	/	/
Cc1ccc(C(=O)N[C@@H](C)CN2C3=NC[C@H](C(C)C)N3C[C@H]2Cc2ccc(O)cc2)cc1Br	i	i	-15	i	-2.4	i	/	/
Cc1ccc(C)c(N2CCN(CCCNC(=O)Cn3c(=O)c4cccn4c4cccnc43)CC2)c1	i	i	-13	i	-0.42	i	/	/
N#Cc1nc(COc2ccccc2F)oc1NCCc1ccccc1	i	i	-8	-10*	0.84	i	102*	i
C/C(=N\Nc1ccc([N+](=O)[O-])cc1[N+](=O)[O-])C(C)C(C)C (centres undefined)	8*	i	-8	-9.2*	-0.41	i	93*	0.14*
c1ccc(CCNc2ncnc3scc(C4COc5ccccc5O4)c23)cc1 (centres undefined)	i	i	-18	-9.1*	-0.07	i	127*	0.12*
O=[N+]([O-])c1cccc(C2NCC(c3ccccc3Cl)c3c2[nH]c2ccccc32)c1 (centres undefined)	7*	-8.1*	-14	-9.5*	-0.23	i	125*	0.14*
CCn1c(=O)c(CCC(=O)NCCN2CCOCC2)c(C)c2c(C)nn(-c3ccccc3)c21	i	i	-10	i	-1.6	i	/	/
O=C(COc1cccc2cccnc12)N/N=C/c1cccn1-c1ccc(F)cc1	i	i	-21	-8.7*	0.05	i	108*	i
O=C(Nc1cccc(Cl)c1)OC1CCCCc2cccnc21 (centres undefined)	i	i	-3	-9.3*	0.13	i	116*	i
Cc1cccc(Nc2cc(C)c3c(O)cccc3n2)c1C	i	i	-28	-9.7*	-0.91	i	111*	i
Cc1cc(C(=O)Nc2ccc(N3CCCC3)c(Cl)c2)ccc1[N+](=O)[O-]	i	i	-2	i	-2.1	i	/	/
CN1C[C@H]2CON(C)[C@H]2C[C@H]1c1cccc(N2CCOCC2)c1	/	/	/	i	/	/	/	/
O=C(NCc1cc([N+](=O)[O-])ccc1O)c1cc(-c2ccncc2)nc2ccccc12	i	i	-10	-11*	0.03	i	100*	0.14*
Cc1ccc(-c2ccc(C#N)c(=O)n2CC(=O)N(C)C)cc1	i	i	-5	i	-0.98	i	/	/
COc1cc(/C=C2\C(=O)ON=C2c2ccccc2)cc(Cl)c1O	i	i	-43	-8.9*	-10*	i	115*	0.14*
COc1cc(OC)c(OC)cc1/C=C1\CC(C)C/C(=C\c2cc(OC)c(OC)cc2OC)C1=O (centres undefined)	8*	i	-7	-14*	-0.8	i	154*	0.066*

Screening results (PubChem)
